These results are taken from article PMC4443282 (Molecules and Cells, 2015).

Residue numbers refer to the chain shown, from its start.

The target in data set [1] is T1, D38N KSI (Pseudomonas putida, UniProt P07445, D40N).
T1 sequence (P07445 1-131 D40N): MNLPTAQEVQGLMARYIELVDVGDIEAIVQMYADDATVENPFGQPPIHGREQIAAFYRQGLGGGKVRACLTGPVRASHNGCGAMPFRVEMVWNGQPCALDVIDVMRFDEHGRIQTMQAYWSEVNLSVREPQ
Kind of data set: KD by quenching of intrinsic tryptophan fluorescence of KSI. The format is binding. The gist of the method: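 Mutant KSI was expressed in E. coli BL21(DE3) and purified to a single SDS-PAGE band. Steroid ligand in DMSO was titrated successively into KSI in 10 mM potassium phosphate with 10% DMSO. Intrinsic fluorescence was read at ex 295/em 315 nm and corrected for dilution. KD was fitted to a binding equation using total steroid and KSI concentrations. Mean ± SD of three independent experiments.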

In data set [2] the test system is Y30F/Y55F/Y115F/D38N KSI. Kind of data set: KD by quenching of intrinsic tryptophan fluorescence of KSI. The format is binding, Pseudomonas putida. The settings on record: relative to D38N KSI.
For data set [3], the target named is T2, Y55F/D38N KSI (Pseudomonas putida, UniProt P07445, D40N/Y57F).
T2 sequence (P07445 1-131 D40N/Y57F): T1 sequence (P07445 1-131 D40N) with Y57F
Described as above. The format is binding.

For data set [4], the target named is T3, Y30F/D38N KSI (Pseudomonas putida, UniProt P07445, D40N/Y32F).
T3 sequence (P07445 1-131 Y32F/D40N): T1 sequence (P07445 1-131 D40N) with Y32F
The description is as above. In kind it is binding.

For data set [5], the target named is T4, Y30F/Y55F/D38N KSI (Pseudomonas putida, UniProt P07445, D40N/Y32F/Y57F).
T4 sequence (P07445 1-131 Y32F/D40N/Y57F): T1 sequence (P07445 1-131 D40N) with Y32F, Y57F
The description is as above. In kind it is binding.

Data set [6] addresses T5, Y30F/Y55F/Y115F/D38N KSI (Pseudomonas putida, UniProt P07445, D40N/Y119F/Y32F/Y57F).
T5 sequence (P07445 1-131 Y32F/D40N/Y57F/Y119F): T1 sequence (P07445 1-131 D40N) with Y32F, Y57F, Y119F
The description is as above. The format is binding.

The target of data set [7] is T6, Y115F/D38N KSI (Pseudomonas putida, UniProt P07445, D40N/Y119F).
T6 sequence (P07445 1-131 D40N/Y119F): T1 sequence (P07445 1-131 D40N) with Y119F
Described as above. The format is binding.

In data set [8] the test system is Y30F/Y55F KSI. Kind of data set: Kinetic parameters kcat and KM for steroid substrate. In kind it is biochemical, Pseudomonas putida. The settings on record: relative to wild type.
Data set [9] concerns the target T7, Y30F/Y55F/Y115F KSI (Pseudomonas putida, UniProt P07445, Y119F/Y32F/Y57F).
T7 sequence (P07445 1-131 Y32F/Y57F/Y119F): T1 sequence (P07445 1-131 D40N) with Y32F, N40D, Y57F, Y119F
The data set is described as above. In kind it is biochemical.

The subject of data set [10] is Y30F KSI. The settings on record: ref Kim et al., 2000; cited from earlier work.
Data set [11] relates to Y55F KSI. The settings on record: ref Kim et al., 2000; cited from earlier work.
The test system of data set [12] is Y30F KSI. Kind of data set: Kinetic parameters kcat and KM for steroid substrate. The format is biochemical, Pseudomonas putida. The settings on record: relative to wild type.
In data set [13] the test system is wild-type KSI. Described as above. The format is biochemical, Pseudomonas putida. The settings on record: relative to wild type.
Data set [14] concerns Y55F KSI. The data set is described as above. The format is biochemical, Pseudomonas putida. Particulars: relative to wild type.
For data set [15] the following is noted: in solution; ref Ha et al., 2000; cited from earlier work.
Data set [16] has as its target T8, Y115F KSI (Pseudomonas putida, UniProt P07445, Y119F).
T8 sequence (P07445 1-131 Y119F): T1 sequence (P07445 1-131 D40N) with N40D, Y119F
Kind of data set: Kinetic parameters kcat and KM for steroid substrate. In kind it is biochemical.

Setting [17] is: 34 mM potassium phosphate, pH 7.0, 2.5 mM EDTA, 3.3 % methanol, 298 K.

The Kd is a measure of binding affinity in units of concentration. For the molecule `C[C@]12CC[C@@H]3c4ccc(O)cc4CC[C@H]3[C@@H]1CCC2=O` [estrone], the Kd in data set [1] is 110 nM. For the same molecule, in data set [2], the “decrease in binding energy” value was 1.3 to 1.4 kcal/mol and the “factor by which affinity is lower than that of D38N KSI” value is on record as 9.1–11.
`C[C@]12CCc3c(ccc4cc(O)ccc34)[C@@H]1CCC2=O` [equilenin]: the Kd in [3] came out at 80 nM; in data set [1], 31 nM; in data set [4] it was 70 nM; in [5] it was 250 nM; in [6], 340 nM; in [7], 70 nM. Also, the “decrease in binding energy” value in data set [2] lay in the range of 1.3 to 1.4 kcal/mol. Further, the “factor by which affinity is lower than that of D38N KSI” value in data set [2] is given as 9.1–11.
By Km is commonly meant the substrate concentration at which the rate is half of its maximum. Turning to `C[C@]12CCC(=O)CC1=CC[C@@H]1[C@@H]2CC[C@]2(C)C(=O)CC[C@@H]12` [5-AND, 5-androstene-3,17-dione], the Relative kcat is 0.50 in [8]; 0.57 in data set [9] (relative to wild type); 0.84 in data set [12]; 1 in data set [13]; 0.17 in [14]; 0.68 in [16] (relative to wild type). Moreover, the Km was 77.3 ± 5.6 µM in data set [9] (setting [17]) and 41.7 ± 2 µM in data set [16] (setting [17]). The kcat entry in data set [9] (setting [17]) is on record as “(12.2 ± 0.2) × 10^3 s^−1”; in data set [16] (setting [17]) it was “(14.5 ± 0.4) × 10^3 s^−1”. Moreover, the “factor of decrease in kcat relative to the wild-type KSI” value in [10] is 1.2; in [11] it was 6. Besides, the “pKa of the C4 proton” value in data set [15] is recorded as 12.7.
